The RNAGym collection of RNA variant scans (doi:10.1002/anie.201605470)

B1: Osa-1-4 twister ribozyme (parent)
chain: CCGCCUAACACUGCCAAUGCCGGUCCCAAGCCCGGAUAAAAGUGGAGGGGGCGG

Variants of: B1
Test: self-cleavage, relative activity (ratio to wild type); higher = more cleavage; co-transcriptional
In short: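 In vitro transcription at 37 °C for 2 h allowed the twister ribozyme to cleave itself as it was made. Its 54-nucleotide Oryza sativa template had been synthesised with 97 % wild-type base and 1 % of each other base at the 48 positions downstream of the cleavage site. A template-switching oligonucleotide was used for reverse transcription, followed by PCR amplification and deep sequencing. Whether reads carried upstream sequence set the cleavage status, and relative activity is the fraction cleaved normalised to wild type.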

Row | Variant | self-cleavage
1 | CCGCCUAACACUGCCAAUUCCGGUCCCAAGCCGGGAUAAAAGUGGAGGGGGCGG | 0.03
2 | CCGCCUAACACUGCCAAUACCGGUCCCAAGCCGGGAUAAAAGUGGAGGGGGCGG | 0.05
3 | CCGCCUAACACUGCCAAUCCCGGUCCCAAGCCGGGAUAAAAGUGGAGGGGGCGG | 0.02
4 | CCGCCUAACACUGCCAAUGCCGGCCCCAAGCCGGGAUAAAAGUGGAGGGGGCGG | 0.04
5 | CCGCCUAACACUGCCAAUGCCGGACCCAAGCCGGGAUAAAAGUGGAGGGGGCGG | 0.04
6 | CCGCCUAACACUGCCAAUGCCGGGCCCAAGCCGGGAUAAAAGUGGAGGGGGCGG | 0.01
7 | CCGCCUAACACUGCCAAUGCCGGUCCCAAGCCGGGAUAAAAGUGGAGCGGGCGG | 0.03
8 | CCGCCUAACACUGCCAAUGCCGGUCCCAAGCCGGGAUAAAAGUGGAGAGGGCGG | 0.02
9 | CCGCCUAACACUGCCAAUGCCGGUCCCAAGCCGGGAUAAAAGUGGAGUGGGCGG | 0.02
10 | CCGCCUAACACUGCCAAGGCCGGUCCCAAGCCAGGAUAAAAGUGGAGGGGGCGG | 0.17
11 | CCGCCUAACACUGCCAAAGCCGGUCCCAAGCCAGGAUAAAAGUGGAGGGGGCGG | 0.15
12 | CCGCCUAACACUGCCAACGCCGGUCCCAAGCCAGGAUAAAAGUGGAGGGGGCGG | 0.12
13 | CCGCCUAACACUGCCAAUGCCGGUCCCAAGCCGGGACAAAAGUGGAGGGGGCGG | 0.05
14 | CCGCCUAACACUGCCAAUGCCGGUCCCAAGCCGGGAAAAAAGUGGAGGGGGCGG | 0.08
15 | CCGCCUAACACUGCCAAUGCCGGUCCCAAGCCGGGAGAAAAGUGGAGGGGGCGG | 0.08
16 | CCGCCUAACACUGCCAAUGCCGGUCCCAAGCCGGGAUAAAAAUGGAGGGGGCGG | 0.05
17 | CCGCCUAACACUGCCAAUGCCGGUCCCAAGCCGGGAUAAAACUGGAGGGGGCGG | 0.05
18 | CCGCCUAACACUGCCAAUGCCGGUCCCAAGCCGGGAUAAAAUUGGAGGGGGCGG | 0.02
19 | CCGCCUAACACGGCCAAUGCCGGUCCCAAGCCGGGAUAAAAGUGGAGGGGGCGG | 0.07
20 | CCGCCUAACACAGCCAAUGCCGGUCCCAAGCCGGGAUAAAAGUGGAGGGGGCGG | 0.05
21 | CCGCCUAACACCGCCAAUGCCGGUCCCAAGCCGGGAUAAAAGUGGAGGGGGCGG | 0.03
22 | CCGCCUAACACUGCCAAUGCCGGUCCCAAGCCGGGAUAAAAGUGGAGGUGGCGG | 0.02
23 | CCGCCUAACACUGCCAAUGCCGGUCCCAAGCCGGGAUAAAAGUGGAGGCGGCGG | 0.03
24 | CCGCCUAACACUGCCAAUGCCGGUCCCAAGCCGGGAUAAAAGUGGAGGAGGCGG | 0.05
25 | CCGCCUAACACUGCCAAUGCCGGUCCCAAGCCGGGAUAAAAGGGGAGGGGGCGG | 0.06

Row | Variant | self-cleavage
26 | CCGCCUAACACUGCCAAUGCCGGUCCCAAGCCGGGAUAAAAGAGGAGGGGGCGG | 0.06
27 | CCGCCUAACACUGCCAAUGCCGGUCCCAAGCCGGGAUAAAAGCGGAGGGGGCGG | 0.03
28 | CCGCCUAACACUGCCAAUGCCGGUCCCAAGCCGGGAUAAAAGUGGAGGGUGCGG | 0.09
29 | CCGCCUAACACUGCCAAUGCCGGUCCCAAGCCGGGAUAAAAGUGGAGGGAGCGG | 0.06
30 | CCGCCUAACACUGCCAAUGCCGGUCCCAAGCCGGGAUAAAAGUGGAGGGCGCGG | 0.05
31 | CCGCCUAACACUGCCAAUGCCAGUCCCAAGCCGGGAUAAAAGUGGAGGGGGCGG | 0.16
32 | CCGCCUAACACUGCCAAUGCCCGUCCCAAGCCGGGAUAAAAGUGGAGGGGGCGG | 0.62
33 | CCGCCUAACACUGCCAAUGCCUGUCCCAAGCCGGGAUAAAAGUGGAGGGGGCGG | 0.87
34 | CCGCCUAACACUGCCAAUGCCGGUCCCAAGCCGGGAUAAAAGUGAAGGGGGCGG | 0.04
35 | CCGCCUAACACUGCCAAUGCCGGUCCCAAGCCGGGAUAAAAGUGCAGGGGGCGG | 0.02
36 | CCGCCUAACACUGCCAAUGCCGGUCCCAAGCCGGGAUAAAAGUGUAGGGGGCGG | 0.02
37 | CCGCCUAACACUGCCAAUGCCGGUCCCAAGCCAGGAUAAAAGCGGAGGGGGCGG | 0.06
38 | CCGCCUAACACUGCCAAUGCCGGUCCCAAGCCAGGAUAAAAGGGGAGGGGGCGG | 0.08
39 | CCGCCUAACACUGCCAAUGCCGGUCCCAAGCCAGGAUAAAAGAGGAGGGGGCGG | 0.08
40 | CCGCCUAACACUGCCAAUGCCGUUCCCAAGCCGGGAUAAAAGUGGAGGGGGCGG | 0.03
41 | CCGCCUAACACUGCCAAUGCCGCUCCCAAGCCGGGAUAAAAGUGGAGGGGGCGG | 0.03
42 | CCGCCUAACACUGCCAAUGCCGAUCCCAAGCCGGGAUAAAAGUGGAGGGGGCGG | 0.05
43 | CCGCCUAACACUGCCAACGCCGGUCCCAAGCCGGGAUAAAAGUGGAGGGGGCGG | 0.08
44 | CCGCCUAACACUGCCAAGGCCGGUCCCAAGCCGGGAUAAAAGUGGAGGGGGCGG | 0.08
45 | CCGCCUAACACUGCCAAAGCCGGUCCCAAGCCGGGAUAAAAGUGGAGGGGGCGG | 0.07
46 | CCGCCUAACACUGCCAAUGCCGGUCCCAAGCCUGGAUAAAAGUGGAGGGGGCGG | 0.88
47 | CCGCCUAACACUGCCAAUGCCGGUCCCAAGCCGGGAUAAAAGUGGAGGGGGCGG | 0.06
48 | CCGCCUAACACGGCCAAUGCCGGUCCCAAGCCAGGAUAAAAGUGGAGGGGGCGG | 0.06
49 | CCGCCUAACACAGCCAAUGCCGGUCCCAAGCCAGGAUAAAAGUGGAGGGGGCGG | 0.06
50 | CCGCCUAACACCGCCAAUGCCGGUCCCAAGCCAGGAUAAAAGUGGAGGGGGCGG | 0.06

Row | Variant | self-cleavage
51 | CCGCCUAACACUGCCAAUGCCGGUCCCAAGCCAGGAGAAAAGUGGAGGGGGCGG | 0.29
52 | CCGCCUAACACUGCCAAUGCCGGUCCCAAGCCAGGAAAAAAGUGGAGGGGGCGG | 0.34
53 | CCGCCUAACACUGCCAAUGCCGGUCCCAAGCCAGGACAAAAGUGGAGGGGGCGG | 0.14
54 | CCGCCUAACACUGCCAAUGCCGGUCCCAAGCCAGGAUAAAAGUGGAGGGGGCGU | 0.24
55 | CCGCCUAACACUGCCAAUGCCGGUCCCAAGCCAGGAUAAAAGUGGAGGGGGCGA | 0.11
56 | CCGCCUAACACUGCCAAUGCCGGUCCCAAGCCAGGAUAAAAGUGGAGGGGGCGC | 0.07
57 | CCGCCUAACACUGCCAAUGCCGGUCCCAACCCGGGAUAAAAGUGGAGGGGGCGG | 0.02
58 | CCGCCUAACACUGCCAAUGCCGGUCCCAAACCGGGAUAAAAGUGGAGGGGGCGG | 0.02
59 | CCGCCUAACACUGCCAAUGCCGGUCCCAAUCCGGGAUAAAAGUGGAGGGGGCGG | 0.02
60 | CCGCCUAACACUGCCAAUGCCGGUCCCAAGCCGGGAUAAAAGUGGAGGGGGUGG | 0.05
61 | CCGCCUAACACUGCCAAUGCCGGUCCCAAGCCGGGAUAAAAGUGGAGGGGGAGG | 0.08
62 | CCGCCUAACACUGCCAAUGCCGGUCCCAAGCCGGGAUAAAAGUGGAGGGGGGGG | 0.26
63 | CCGCCUAACACUGCCAAUGCCGGUCCCAAGCCUGGAUAAAAGUGGAGGGGGAGG | 0.84
64 | CCGCCUAACACUGCCAAUGCCGGUCCCAAGCCGGGAUAAAAGUUGAGGGGGCGG | 0.05
65 | CCGCCUAACACUGCCAAUGCCGGUCCCAAGCCGGGAUAAAAGUAGAGGGGGCGG | 0.05
66 | CCGCCUAACACUGCCAAUGCCGGUCCCAAGCCGGGAUAAAAGUCGAGGGGGCGG | 0.05
67 | CCGCCUAACACUGCCAAUGCCGGUCCCAAGCCGGGAUAAAAGUGGAGGGGCCGG | 0.06
68 | CCGCCUAACACUGCCAAUGCCGGUCCCAAGCCGGGAUAAAAGUGGAGGGGUCGG | 0.05
69 | CCGCCUAACACUGCCAAUGCCGGUCCCAAGCCGGGAUAAAAGUGGAGGGGACGG | 0.06
70 | CCGCCUAACACUGCCAAUGCCGGUCCCAAGCCAGGAUAAAAGUGGAGGGGGCUG | 0.06
71 | CCGCCUAACACUUCCAAUGCCGGUCCCAAGCCGGGAUAAAAGUGGAGGGGGCGG | 0.01
72 | CCGCCUAACACUACCAAUGCCGGUCCCAAGCCGGGAUAAAAGUGGAGGGGGCGG | 0.03
73 | CCGCCUAACACUCCCAAUGCCGGUCCCAAGCCGGGAUAAAAGUGGAGGGGGCGG | 0.01
74 | CCGCCUAACACUGCCAAUGCCGGUCCCAAGCCGGGAUAAAAGUGGAUGGGGCGG | 0.02
75 | CCGCCUAACACUGCCAAUGCCGGUCCCAAGCCGGGAUAAAAGUGGAAGGGGCGG | 0.03

Row | Variant | self-cleavage
76 | CCGCCUAACACUGCCAAUGCCGGUCCCAAGCCGGGAUAAAAGUGGACGGGGCGG | 0.03
77 | CCGCCUAACACUGCCAAUGCCGGUCCCAAGCCGGGAUAAAAGUGGAGGGGGCUG | 0.04
78 | CCGCCUAACACUGCCAAUGCCGGUCCCAAGCCGGGAUAAAAGUGGAGGGGGCAG | 0.08
79 | CCGCCUAACACUGCCAAUGCCGGUCCCAAGCCGGGAUAAAAGUGGAGGGGGCCG | 0.03
80 | CCGCCUAACACUGCCAAUGCCGGUCCCAAGCCGGAAUAAAAGUGGAGGGGGCGG | 0.05
81 | CCGCCUAACACUGCCAAUGCCGGUCCCAAGCCGGCAUAAAAGUGGAGGGGGCGG | 0.03
82 | CCGCCUAACACUGCCAAUGCCGGUCCCAAGCCGGUAUAAAAGUGGAGGGGGCGG | 0.04
83 | CCGCCUAACACUGCCAAUGCCGGUCCCAAGCCGGGAUAAAAGUGGAGGGGGCGA | 0.08
84 | CCGCCUAACACUGCCAAUGCCGGUCCCAAGCCGGGAUAAAAGUGGAGGGGGCGC | 0.03
85 | CCGCCUAACACUGCCAAUGCCGGUCCCAAGCCGGGAUAAAAGUGGAGGGGGCGU | 0.1
86 | CCGCCUAACACUGCCAAUGCCGGCCCCAAGCCAGGAUAAAAGUGGAGGGGGCGG | 0.05
87 | CCGCCUAACACUGCCAAUGCCGGACCCAAGCCAGGAUAAAAGUGGAGGGGGCGG | 0.05
88 | CCGCCUAACACUGCCAAUGCCGGGCCCAAGCCAGGAUAAAAGUGGAGGGGGCGG | 0.02
89 | CCGCCUAAAACUGCCAAUGCCGGUCCCAAGCCGGGAUAAAAGUGGAGGGGGCGG | 0.02
90 | CCGCCUAAGACUGCCAAUGCCGGUCCCAAGCCGGGAUAAAAGUGGAGGGGGCGG | 0.07
91 | CCGCCUAAUACUGCCAAUGCCGGUCCCAAGCCGGGAUAAAAGUGGAGGGGGCGG | 0.04
92 | CCGCCUAACACUGCCAAUGCCGGUCCCAAGCCGCGAUAAAAGUGGAGGGGGCGG | 0.05
93 | CCGCCUAACACUGCCAAUGCCGGUCCCAAGCCGAGAUAAAAGUGGAGGGGGCGG | 0.06
94 | CCGCCUAACACUGCCAAUGCCGGUCCCAAGCCGUGAUAAAAGUGGAGGGGGCGG | 0.05
95 | CCGCCUAAAACUGCCAAUGCCGGUCCCAAGCCUGGAUAAAAGUGGAGGGGGCGG | 0.2
96 | CCGCCUAAGACUGCCAAUGCCGGUCCCAAGCCUGGAUAAAAGUGGAGGGGGCGG | 0.3
97 | CCGCCUAAUACUGCCAAUGCCGGUCCCAAGCCUGGAUAAAAGUGGAGGGGGCGG | 0.39
